In ChEMBL document CHEMBL4387704, “Design, synthesis and biological evaluation of novel isoindolinone derivatives as potent histone deacetylase inhibitors” (Eur J Med Chem, 2019):
Each block holds one molecule with its values, some of them ahead of it. Activity calls are given as the source filed them. No cut-off for these calls is given here.

Assays:
[1] = target: Histone deacetylase 1 (Homo sapiens, UniProt Q13547); experiment: Inhibition of HDAC1 (unknown origin) using Fluor de Lys substrate by fluorescence assay relative to control
[2] = Metabolic stability in human liver microsomes assessed as internal clearance at 1 uM preincubated for 10 mins followed by NADPH addition measured upto 60 mins by LC-MS/MS analysis; assay type: ADME, Microsome; conditions: read-out: CLH
Procedure, shortened: (§1)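 Liver microsomes from male SD rat, dog or human at 0.5 mg/mL in 100 mM potassium phosphate pH 7.4 with 1 μM compound. Prewarmed 37 °C 10 min, started with 1 mM NADPH. Stopped at 0, 5, 10, 20, 40, 60 min with cold methanol containing glibenclamide internal standard; supernatant by LC–MS/MS; T1/2 and CLint derived.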

[3] = Metabolic stability in rat liver microsomes assessed as internal clearance at 1 uM preincubated for 10 mins followed by NADPH addition measured upto 60 mins by LC-MS/MS analysis; assay type: ADME, Microsome; conditions: read-out: CLH; procedure, shortened: as §1
[4] = Metabolic stability in dog liver microsomes assessed as internal clearance at 1 uM preincubated for 10 mins followed by NADPH addition measured upto 60 mins by LC-MS/MS analysis; assay type: ADME, Canis lupus familiaris, Microsome; conditions: read-out: CLH; procedure, shortened: as §1
[5] = Metabolic stability in dog liver microsomes assessed as half life at 1 uM preincubated for 10 mins followed by NADPH addition measured upto 60 mins by LC-MS/MS analysis; assay type: ADME, Canis lupus familiaris, Microsome; procedure, shortened: as §1
[6] = Metabolic stability in rat liver microsomes assessed as half life at 1 uM preincubated for 10 mins followed by NADPH addition measured upto 60 mins by LC-MS/MS analysis; assay type: ADME, Microsome; procedure, shortened: as §1
[7] = target: Histone deacetylase 5 (Homo sapiens) (UniProt Q9UQL6); experiment: Inhibition of HDAC5 (unknown origin) using Fluor de Lys substrate by fluorescence assay relative to control
Procedure, shortened: (§2)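 Recombinant HDAC isoform assays run by a contract lab. Compounds in DMSO, 10-dose IC50 mode, 3-fold serial dilution from 50 μM. Duplicate runs; IC50 from curve fitting.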

[8] = test system: HL-60; experiment: Antiproliferative activity against human HL60 assessed as reduction in cell viability measured after 72 hrs using alamar blue based fluorescence method; assay type: functional; conditions: HL-60, 72 h
Procedure, shortened: (§3)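 Leukemia lines grown in IMDM with penicillin/streptomycin, HL-60 with 20% FBS and K562 with 10% FBS, at 37 °C, 5% CO2. Cells in 96-well plates exposed to drug for 72 h. Alamar blue (1 mM solution) added for 5–6 h, fluorescence read at 530/590 nm.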

[9] = target: Polyamine deacetylase HDAC10 (Homo sapiens, UniProt Q969S8); experiment: Inhibition of HDAC10 (unknown origin) using Fluor de Lys substrate by fluorescence assay relative to control; procedure, shortened: as §2
[10] = target: Protein deacetylase HDAC6 (Homo sapiens) (UniProt Q9UBN7); experiment: Inhibition of HDAC6 (unknown origin) using Fluor de Lys substrate by fluorescence assay relative to control; procedure, shortened: as §2
[11] = target: Histone deacetylase 9 (Homo sapiens) (UniProt Q9UKV0); experiment: Inhibition of HDAC9 (unknown origin) using Fluor de Lys substrate by fluorescence assay relative to control; procedure, shortened: as §2
[12] = Metabolic stability in human liver microsomes assessed as half life at 1 uM preincubated for 10 mins followed by NADPH addition measured upto 60 mins by LC-MS/MS analysis; assay type: ADME, Microsome; procedure, shortened: as §1
[13] = target: Histone deacetylase 7 (Homo sapiens) (UniProt Q8WUI4); experiment: Inhibition of HDAC7 (unknown origin) using Fluor de Lys substrate by fluorescence assay relative to control; procedure, shortened: as §2
[14] = target: Histone deacetylase 4 (Homo sapiens) (UniProt P56524); experiment: Inhibition of HDAC4 (unknown origin) using Fluor de Lys substrate by fluorescence assay relative to control; procedure, shortened: as §2
[15] = target: Histone deacetylase 11 (Homo sapiens, UniProt Q96DB2); experiment: Inhibition of HDAC11 (unknown origin) using Fluor de Lys substrate by fluorescence assay relative to control; procedure, shortened: as §2
[16] = test system: MCF7; experiment: Antiproliferative activity against human MCF7 assessed as reduction in cell viability measured after 72 hrs using alamar blue based fluorescence method; assay type: functional; conditions: MCF7, 72 h
Procedure, shortened: (§4)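 HCT116 and MCF-7 grown in McCoy's 5A with 10% FBS and penicillin/streptomycin at 37 °C, 5% CO2. Cells plated in 96-well format and exposed to drug for 72 h. Alamar blue (1 mM solution) added, incubated 5–6 h, fluorescence read at 530/590 nm.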

[17] = test system: K562; experiment: Antiproliferative activity against human K562 assessed as reduction in cell viability measured after 72 hrs using alamar blue based fluorescence method; assay type: functional; conditions: K562, 72 h; procedure, shortened: as §3
[18] = test system: HCT-116; experiment: Antiproliferative activity against human HCT116 assessed as reduction in cell viability measured after 72 hrs using alamar blue based fluorescence method; assay type: functional; conditions: HCT-116, 72 h; procedure, shortened: as §4

Chain of Histone deacetylase 1 (Q13547 whole entry): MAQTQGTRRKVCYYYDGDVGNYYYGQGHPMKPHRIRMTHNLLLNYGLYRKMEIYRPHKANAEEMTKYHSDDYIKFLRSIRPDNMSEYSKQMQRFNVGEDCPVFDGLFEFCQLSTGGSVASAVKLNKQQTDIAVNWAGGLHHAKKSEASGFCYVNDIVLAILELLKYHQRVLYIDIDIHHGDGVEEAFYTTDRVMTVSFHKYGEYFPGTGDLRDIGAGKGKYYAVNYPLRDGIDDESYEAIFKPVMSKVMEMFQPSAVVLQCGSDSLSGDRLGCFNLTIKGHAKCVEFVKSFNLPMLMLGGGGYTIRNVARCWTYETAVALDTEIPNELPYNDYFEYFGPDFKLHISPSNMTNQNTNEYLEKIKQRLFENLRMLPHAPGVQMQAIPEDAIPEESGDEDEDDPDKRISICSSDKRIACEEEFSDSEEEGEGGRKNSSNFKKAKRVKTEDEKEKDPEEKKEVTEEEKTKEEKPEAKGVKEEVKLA
Chain of Histone deacetylase 9 (Homo sapiens) (Q9UKV0 whole entry): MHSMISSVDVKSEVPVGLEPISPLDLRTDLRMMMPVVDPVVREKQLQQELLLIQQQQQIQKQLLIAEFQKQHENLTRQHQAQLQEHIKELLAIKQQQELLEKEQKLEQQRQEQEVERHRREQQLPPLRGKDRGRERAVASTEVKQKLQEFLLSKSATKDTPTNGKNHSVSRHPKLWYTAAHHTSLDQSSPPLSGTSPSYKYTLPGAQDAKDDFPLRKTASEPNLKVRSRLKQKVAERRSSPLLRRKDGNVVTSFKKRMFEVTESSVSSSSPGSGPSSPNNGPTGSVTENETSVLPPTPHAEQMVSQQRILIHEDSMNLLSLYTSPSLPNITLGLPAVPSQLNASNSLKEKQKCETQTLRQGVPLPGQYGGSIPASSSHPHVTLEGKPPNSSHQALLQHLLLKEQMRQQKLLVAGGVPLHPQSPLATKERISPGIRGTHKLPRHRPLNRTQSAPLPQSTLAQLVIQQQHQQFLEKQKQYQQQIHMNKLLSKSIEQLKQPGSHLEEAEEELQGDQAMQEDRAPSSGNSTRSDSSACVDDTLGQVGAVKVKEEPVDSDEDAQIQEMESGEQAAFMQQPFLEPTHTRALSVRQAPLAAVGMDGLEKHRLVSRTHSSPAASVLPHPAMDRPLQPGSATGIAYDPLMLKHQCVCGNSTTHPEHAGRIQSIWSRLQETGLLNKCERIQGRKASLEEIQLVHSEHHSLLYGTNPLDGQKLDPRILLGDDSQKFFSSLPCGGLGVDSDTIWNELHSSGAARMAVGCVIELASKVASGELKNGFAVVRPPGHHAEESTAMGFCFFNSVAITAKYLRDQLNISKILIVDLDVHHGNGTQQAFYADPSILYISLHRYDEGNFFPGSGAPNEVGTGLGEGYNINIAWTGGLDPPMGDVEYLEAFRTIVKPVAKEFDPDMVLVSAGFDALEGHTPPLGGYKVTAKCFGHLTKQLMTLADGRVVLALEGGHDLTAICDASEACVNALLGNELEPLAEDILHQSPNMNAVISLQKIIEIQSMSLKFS
Chain of Histone deacetylase 5 (Homo sapiens) (Q9UQL6 whole entry, canonical isoform): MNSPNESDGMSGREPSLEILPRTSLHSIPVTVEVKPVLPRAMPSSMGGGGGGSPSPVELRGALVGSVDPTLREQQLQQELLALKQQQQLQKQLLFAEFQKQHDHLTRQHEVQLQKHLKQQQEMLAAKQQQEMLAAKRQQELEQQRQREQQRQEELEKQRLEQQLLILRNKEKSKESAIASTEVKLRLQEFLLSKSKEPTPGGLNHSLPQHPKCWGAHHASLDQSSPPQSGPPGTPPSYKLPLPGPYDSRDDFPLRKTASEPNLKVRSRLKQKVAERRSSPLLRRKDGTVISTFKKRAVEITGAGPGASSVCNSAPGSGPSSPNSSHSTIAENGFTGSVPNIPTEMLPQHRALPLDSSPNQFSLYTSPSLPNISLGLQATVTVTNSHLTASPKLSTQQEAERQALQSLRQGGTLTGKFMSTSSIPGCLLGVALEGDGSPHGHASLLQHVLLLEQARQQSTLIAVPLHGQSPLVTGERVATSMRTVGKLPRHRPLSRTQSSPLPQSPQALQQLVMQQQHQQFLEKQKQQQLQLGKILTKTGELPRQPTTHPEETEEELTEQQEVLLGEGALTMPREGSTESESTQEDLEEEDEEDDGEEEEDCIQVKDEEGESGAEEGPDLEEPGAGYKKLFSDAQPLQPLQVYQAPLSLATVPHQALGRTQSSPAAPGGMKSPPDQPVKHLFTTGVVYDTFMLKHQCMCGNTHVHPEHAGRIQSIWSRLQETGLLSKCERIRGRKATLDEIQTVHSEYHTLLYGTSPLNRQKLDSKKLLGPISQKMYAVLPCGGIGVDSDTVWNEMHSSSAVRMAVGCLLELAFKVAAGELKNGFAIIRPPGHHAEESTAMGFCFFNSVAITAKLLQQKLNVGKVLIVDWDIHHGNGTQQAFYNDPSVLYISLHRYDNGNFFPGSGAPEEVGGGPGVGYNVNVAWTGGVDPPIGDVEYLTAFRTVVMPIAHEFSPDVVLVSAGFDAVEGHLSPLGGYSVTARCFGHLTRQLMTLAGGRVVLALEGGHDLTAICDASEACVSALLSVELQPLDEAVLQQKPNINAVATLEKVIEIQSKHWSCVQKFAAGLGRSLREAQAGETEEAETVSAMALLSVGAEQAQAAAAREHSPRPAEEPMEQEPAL
Chain of Histone deacetylase 11 (Q96DB2 whole entry): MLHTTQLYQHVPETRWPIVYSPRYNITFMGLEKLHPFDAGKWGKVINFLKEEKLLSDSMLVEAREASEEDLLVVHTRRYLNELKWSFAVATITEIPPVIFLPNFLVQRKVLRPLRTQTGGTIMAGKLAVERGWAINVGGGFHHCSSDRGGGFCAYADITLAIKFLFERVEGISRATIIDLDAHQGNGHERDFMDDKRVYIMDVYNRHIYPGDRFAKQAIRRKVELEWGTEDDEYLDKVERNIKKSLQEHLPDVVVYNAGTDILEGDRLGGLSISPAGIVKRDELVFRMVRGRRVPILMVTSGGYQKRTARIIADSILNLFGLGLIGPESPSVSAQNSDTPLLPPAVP
Chain of Histone deacetylase 7 (Homo sapiens) (Q8WUI4 whole entry): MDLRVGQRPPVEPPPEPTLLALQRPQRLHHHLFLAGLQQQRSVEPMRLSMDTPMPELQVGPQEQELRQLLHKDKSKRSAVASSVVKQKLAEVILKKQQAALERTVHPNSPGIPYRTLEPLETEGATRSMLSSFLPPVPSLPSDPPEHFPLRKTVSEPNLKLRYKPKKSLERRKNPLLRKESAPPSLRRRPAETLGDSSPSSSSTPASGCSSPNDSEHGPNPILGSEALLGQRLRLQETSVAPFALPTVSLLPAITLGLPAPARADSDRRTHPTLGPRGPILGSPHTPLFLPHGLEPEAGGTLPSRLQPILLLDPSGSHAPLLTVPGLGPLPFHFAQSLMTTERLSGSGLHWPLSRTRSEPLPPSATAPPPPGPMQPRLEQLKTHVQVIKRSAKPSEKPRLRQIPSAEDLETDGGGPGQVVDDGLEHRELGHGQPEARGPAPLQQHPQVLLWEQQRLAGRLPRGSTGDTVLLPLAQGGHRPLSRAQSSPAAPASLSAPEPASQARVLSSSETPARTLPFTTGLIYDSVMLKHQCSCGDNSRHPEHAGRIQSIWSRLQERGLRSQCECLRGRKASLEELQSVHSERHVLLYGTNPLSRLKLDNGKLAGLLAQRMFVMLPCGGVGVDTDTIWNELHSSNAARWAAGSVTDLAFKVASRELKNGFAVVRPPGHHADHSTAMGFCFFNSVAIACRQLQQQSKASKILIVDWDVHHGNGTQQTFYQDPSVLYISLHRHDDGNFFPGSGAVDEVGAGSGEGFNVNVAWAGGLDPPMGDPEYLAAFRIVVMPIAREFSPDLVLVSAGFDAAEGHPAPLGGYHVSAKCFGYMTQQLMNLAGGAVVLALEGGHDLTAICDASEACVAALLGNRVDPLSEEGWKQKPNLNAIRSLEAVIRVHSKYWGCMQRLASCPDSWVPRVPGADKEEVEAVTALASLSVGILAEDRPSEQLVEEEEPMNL
Chain of Polyamine deacetylase HDAC10 (Q969S8 whole entry): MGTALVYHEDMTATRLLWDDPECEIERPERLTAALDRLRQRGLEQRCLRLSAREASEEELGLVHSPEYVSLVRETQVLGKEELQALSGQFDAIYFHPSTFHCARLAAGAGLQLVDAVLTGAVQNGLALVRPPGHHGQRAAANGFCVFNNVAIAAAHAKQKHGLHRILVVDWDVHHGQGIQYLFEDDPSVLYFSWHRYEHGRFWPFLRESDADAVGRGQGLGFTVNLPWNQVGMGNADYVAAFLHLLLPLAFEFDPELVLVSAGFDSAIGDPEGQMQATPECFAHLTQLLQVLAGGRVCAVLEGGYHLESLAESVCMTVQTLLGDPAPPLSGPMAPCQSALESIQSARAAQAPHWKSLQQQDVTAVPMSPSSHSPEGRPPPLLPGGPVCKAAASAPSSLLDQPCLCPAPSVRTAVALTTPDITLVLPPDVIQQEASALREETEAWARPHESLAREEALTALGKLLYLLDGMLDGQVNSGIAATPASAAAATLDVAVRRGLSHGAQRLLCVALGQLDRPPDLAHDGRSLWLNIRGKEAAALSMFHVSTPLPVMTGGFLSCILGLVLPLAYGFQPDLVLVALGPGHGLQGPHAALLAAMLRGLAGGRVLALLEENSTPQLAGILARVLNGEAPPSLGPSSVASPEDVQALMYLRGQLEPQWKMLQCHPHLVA

SMILES: COc1ccc2c(c1)/C(=C/C(=O)NCc1ccc(C(=O)Nc3ccc(F)cc3N)cc1)NC2=O
- IC50 ([1]; read-out: IC50): 96.8 nM

SMILES: Nc1ccccc1NC(=O)CCCCCNC(=O)/C=C1\NC(=O)c2ccccc21
- IC50 ([1]; read-out: IC50): 872 nM

SMILES: Nc1cc(F)ccc1NC(=O)c1ccc(CNC(=O)/C=C2\NC(=O)c3ncccc32)cc1
- IC50 ([1]; read-out: IC50): 8360 nM

SMILES: Nc1ccccc1NC(=O)c1ccc(CNC(=O)/C=C2\NC(=O)c3ccccc32)cc1
- IC50 ([1]; read-out: IC50): 65.6 nM
- IC50 [8]: 450 nM
- IC50 [16]: 20100 nM
- IC50 [17]: 286 nM
- IC50 [18]: 483 nM

SMILES: Nc1cc(F)ccc1NC(=O)c1ccc(CNC(=O)/C=C2\NC(=O)c3cc(Cl)c(Cl)cc32)cc1
- IC50 ([1]; read-out: IC50): 489 nM

SMILES: Nc1cc(F)ccc1NC(=O)CCCCCNC(=O)/C=C1\NC(=O)c2ccccc21
- IC50 ([1]; read-out: IC50): 6420 nM

SMILES: Nc1cc(F)ccc1NC(=O)c1ccc(CNC(=O)/C=C2\NC(=O)c3ccc(C(F)(F)F)cc32)cc1
- IC50 ([1]; read-out: IC50): 491 nM

SMILES: O=C(/C=C1\NC(=O)c2ccccc21)NCCCCCC(=O)NO
- IC50 ([1]; read-out: IC50): 57.9 nM

More lines, now with the values ahead:

- IC50 ([1]; read-out: IC50): 70.3 nM
SMILES: Nc1ccc(F)cc1NC(=O)c1ccc(CNC(=O)/C=C2\NC(=O)c3ccccc32)cc1

- IC50 ([1]; read-out: IC50): 167 nM
SMILES: Nc1cc(F)ccc1NC(=O)c1ccc(CNC(=O)/C=C2\NC(=O)c3ccc(F)cc32)cc1

- IC50 ([1]; read-out: IC50): 5720 nM
SMILES: Cc1ccc(NC(=O)c2ccc(CNC(=O)/C=C3\NC(=O)c4ccccc43)cc2)c(N)c1

- IC50 ([1]; read-out: IC50): 1600 nM
SMILES: Nc1cc(F)ccc1NC(=O)CCCCCCNC(=O)/C=C1\NC(=O)c2ccccc21

- IC50 ([1]; read-out: IC50): 320 nM
SMILES: Nc1ccccc1NC(=O)CCCCCCNC(=O)/C=C1\NC(=O)c2ccccc21

- microsomal CLint at 1 µM [2]: 4.98 µL/min/mg
- microsomal CLint at 1 µM [3]: 10.3 µL/min/mg
- microsomal CLint at 1 µM [4]: 5.76 µL/min/mg
- half-life at 1 µM [5]: 5.03 h
- half-life at 1 µM [6]: 3.17 h
- inhibition [7]: inactive
- IC50 [8]: 1970 nM
- IC50 [9]: 235 nM
- inhibition [10]: inactive
- inhibition [11]: inactive
- half-life at 1 µM [12]: 4.6 h
- inhibition [13]: inactive
- inhibition [14]: inactive
- IC50 [15]: 760 nM
- IC50 [16]: 29100 nM
- IC50 [17]: 747 nM
- IC50 [18]: 1090 nM
SMILES: Nc1cc(F)ccc1NC(=O)c1ccc(CNC(=O)/C=C/c2cccnc2)cc1 [TUCIDINOSTAT]

- IC50 ([1]; read-out: IC50): 758 nM
SMILES: Nc1ccccc1NC(=O)c1ccc(CNC(=O)/C=C2\NC(=O)c3ncccc32)cc1

- IC50 ([1]; read-out: IC50): 466 nM
SMILES: Nc1cc(Cl)ccc1NC(=O)c1ccc(CNC(=O)/C=C2\NC(=O)c3ccccc32)cc1

- IC50 [1]: Not Active
SMILES: Nc1cc(F)ccc1NC(=O)c1ccc(CNC(=O)/C=C2\NC(=O)c3cccnc32)cc1
